{"data": "Experimental data of several laboratories", "KIT D816V": "Mast/stem cell growth factor receptor Kit (KIT, Homo sapiens, UniProt P10721, D816V)", "KIT T670I/V559D": "Mast/stem cell growth factor receptor Kit (KIT, Homo sapiens, UniProt P10721, T670I/V559D)", "KIT A829P": "Mast/stem cell growth factor receptor Kit (KIT, Homo sapiens, UniProt P10721, A829P)", "KIT L576P": "Mast/stem cell growth factor receptor Kit (KIT, Homo sapiens, UniProt P10721, L576P)", "KIT autoinhibited": "Mast/stem cell growth factor receptor Kit, autoinhibited (KIT, Homo sapiens, UniProt P10721)", "KIT": "Mast/stem cell growth factor receptor Kit (KIT, Homo sapiens, UniProt P10721)", "KIT D816H": "Mast/stem cell growth factor receptor Kit (KIT, Homo sapiens, UniProt P10721, D816H)", "KIT V559D/V654A": "Mast/stem cell growth factor receptor Kit (KIT, Homo sapiens, UniProt P10721, V559D/V654A)", "note": "Protocols differ between the studies behind these lines."}
{"SMILES": "O=C(c1ccc(Nc2ncc(Cl)c(-c3cc4ccccc4s3)n2)cc1)N1CCC(N2CCCC2)CC1", "target": "KIT D816V", "assay": "binding, competition with immobilised ligand", "setting": "1 µM", "remaining binding": "13%"}
{"SMILES": "O=C(Nc1c[nH]nc1C(=O)NC1CCNCC1)c1cc(F)cc(F)c1", "target": "Mast/stem cell growth factor receptor Kit (KIT, Homo sapiens, UniProt P10721, V559D)", "assay": "binding, competition with immobilised ligand", "setting": "1 µM", "remaining binding": "100%"}
{"SMILES": "CN(C)c1nccc(-c2cnc3ncccn23)n1", "target": "KIT T670I/V559D", "assay": "binding", "setting": "1 µM", "remaining binding": "92%"}
{"SMILES": "CCN1CCN(Cc2ccc(C(=O)Nc3ccc(C)c(Oc4ccc5c(c4)CC(=O)N5)c3)cc2C(F)(F)F)CC1", "target": "KIT D816V", "assay": "binding, competition with immobilised ligand", "setting": "1 µM", "remaining binding": "81%"}
{"SMILES": "O=C(NCCCN1CCOCC1)c1ccc(Nc2nccc(-c3cc4ccccc4s3)n2)cc1", "target": "KIT A829P", "assay": "binding, competition with immobilised ligand", "setting": "1 µM", "remaining binding": "36%"}
{"SMILES": "Cc1cnn2ncc(-c3ccnc(N(C)C)n3)c2c1", "target": "KIT L576P", "assay": "binding", "setting": "1 µM", "remaining binding": "100%"}
{"SMILES": "O=C(NCCCN1CCOCC1)c1ccc(Nc2ncc(Cl)c(-c3ccc(Cl)s3)n2)cc1", "target": "KIT T670I/V559D", "assay": "binding, competition with immobilised ligand", "setting": "1 µM", "remaining binding": "2.3%"}
{"SMILES": "c1cnn2ncc(-c3ccnc(N4CCC45COC5)n3)c2c1", "target": "KIT A829P", "assay": "binding", "setting": "1 µM", "remaining binding": "61%"}
{"SMILES": "Cc1cc(NC(=O)c2cccc(S(F)(F)(F)(F)F)c2)cc(-n2ccn3nc(-c4cccnc4)cc23)c1", "target": "KIT autoinhibited", "assay": "cell-free assay, competition with immobilised ligand", "setting": "1 µM", "remaining binding": "70.3%"}
{"SMILES": "F[C@@H]1CCN(c2nccc(-c3cnn4ncccc34)n2)C1", "target": "KIT D816V", "assay": "binding", "setting": "1 µM", "remaining binding": "100%"}
{"SMILES": "C[C@@H]1CN(c2ccc3ncc(-c4ccc5[nH]nc(C6CC6)c5c4)n3n2)C[C@H](C)O1", "target": "KIT", "assay": "binding, competition with immobilised ligand", "setting": "50 nM", "remaining binding": "96%"}
{"SMILES": "COc1cnc(Nc2cccc(S(N)(=O)=O)c2)nc1N1CCN(c2ccccc2)CC1", "target": "KIT L576P", "assay": "binding, competition with immobilised ligand", "setting": "1 µM", "remaining binding": "80%"}
{"SMILES": "O=C(c1ccc(Nc2nccc(-c3cc4ccccc4s3)n2)cc1)N1CCC(N2CCCC2)CC1", "target": "KIT D816H", "assay": "binding, competition with immobilised ligand", "setting": "1 µM", "remaining binding": "18%"}
{"SMILES": "C=CC(=O)N1CCC(C(=O)NCC(=O)N2CCN(c3nc(-c4cnc(N)nc4C(F)F)nc(N4CCOCC4)n3)CC2)CC1", "target": "KIT L576P", "assay": "binding, competition with immobilised ligand", "setting": "1 µM", "remaining binding": "53%"}
{"SMILES": "COc1ccc2cc(OCC3(C(=O)O)CN(C(=O)c4ccc(F)cc4)C3)ccc2c1", "target": "KIT T670I/V559D", "assay": "cell-free assay, competition with immobilised ligand", "setting": "1 µM", "remaining binding": "100%"}
{"SMILES": "CC1CCCN1c1nccc(-c2cnn3ncccc23)n1 (centres unmarked)", "target": "KIT L576P", "assay": "binding", "setting": "1 µM", "remaining binding": "100%"}
{"SMILES": "O=C(c1ccc(Nc2ncc(Cl)c(-c3ccc(Cl)s3)n2)cc1)N1CCC(N2CCCC2)CC1", "target": "KIT V559D/V654A", "assay": "binding, competition with immobilised ligand", "setting": "1 µM", "remaining binding": "9.3%"}
{"SMILES": "COc1ncc2cc3ccccc3nc2c1C#N", "target": "KIT D816H", "assay": "cell-free assay, competition with immobilised ligand", "setting": "5 µM", "remaining binding": "100%"}
{"SMILES": "CC(C)(C)c1ccc(-c2nc(CBr)nn2-c2cccc(O)c2)cc1", "target": "KIT T670I/V559D", "assay": "cell-free assay, competition with immobilised ligand", "setting": "10 µM", "remaining binding": "95%"}
{"SMILES": "C[C@H](NC(=O)c1cnc2n1[C@](C)(Cc1ccc(C#N)cc1)C(=O)N2c1cc(Cl)c(F)c(Cl)c1)C(=O)NC1(c2ccccn2)CC1", "target": "KIT D816H", "assay": "cell-free assay, competition with immobilised ligand", "setting": "1 µM", "remaining binding": "100%"}
{"SMILES": "c1cncc(-c2cccc(Nc3nccc(NC4CCCCC4)n3)c2)c1", "target": "KIT A829P", "assay": "binding, competition with immobilised ligand", "setting": "10 µM", "remaining binding": "27%"}
{"SMILES": "Nc1ncc2c(n1)-c1c([nH]c3ccc(C#CC4CC4)cc13)CCCC2", "target": "KIT D816V", "assay": "binding, competition with immobilised ligand", "setting": "1 µM", "remaining binding": "100%"}
{"SMILES": "CN1CCN(c2ccc(Nc3nccc(-c4cccc([N+](=O)[O-])c4)n3)cc2C(F)(F)F)CC1", "target": "KIT L576P", "assay": "binding", "setting": "10 µM", "remaining binding": "0.05%"}
{"SMILES": "N#Cc1ccccc1CSc1nnc2c(n1)[nH]c1ccccc12", "target": "KIT T670I/V559D", "assay": "binding, competition with immobilised ligand", "setting": "10 µM", "remaining binding": "100%"}
{"SMILES": "C[C@@H](c1cccc(C#N)c1)n1cc(Cl)cc(C(N)=O)c1=N", "target": "KIT D816H", "assay": "cell-free assay, competition with immobilised ligand", "setting": "1 µM", "remaining binding": "100%"}
{"SMILES": "COc1cnc(Nc2cccc(S(N)(=O)=O)c2)nc1N1CCN(c2ccccc2)C(=O)C1", "target": "KIT A829P", "assay": "binding, competition with immobilised ligand", "setting": "1 µM", "remaining binding": "68%"}
{"SMILES": "CCC(=O)N[C@H]1CC[C@@H](C(=O)N(C)c2ccc(-c3nc4ccccc4o3)cc2)C1", "target": "KIT D816V", "assay": "cell-free assay, competition with immobilised ligand", "setting": "1 µM", "remaining binding": "86%"}
{"SMILES": "CN(CCCC(F)(F)F)c1nccc(-c2cnn3ncccc23)n1", "target": "KIT D816H", "assay": "binding", "setting": "1 µM", "remaining binding": "77%"}
{"SMILES": "CC(C)(O)c1cncc(-c2nc3ccc(F)cc3n2C2CC2)c1", "target": "KIT A829P", "assay": "cell-free assay, competition with immobilised ligand", "setting": "1 µM", "remaining binding": "100%"}
{"SMILES": "CN(c1nccc(-c2cnn3ncccc23)n1)C1CC1", "target": "KIT autoinhibited", "assay": "binding", "setting": "1 µM", "remaining binding": "100%"}
{"SMILES": "CNC(=O)[C@@H]1CC[C@@H](n2c(-c3ccc4cnccc4c3)nc3ccc(C(=O)NCc4cccc(C(N)=O)c4)cc32)C1", "target": "KIT autoinhibited", "assay": "binding, competition with immobilised ligand", "setting": "1 µM", "remaining binding": "100%"}
{"SMILES": "O=C(O)[C@H]1[C@H](Cn2nnc3ccccc3c2=O)CC[C@@H]1C(=O)c1ccc(OCCC2CCOCC2)cc1", "target": "KIT L576P", "assay": "cell-free assay, competition with immobilised ligand", "setting": "1 µM", "remaining binding": "96%"}
{"SMILES": "CN1CCN(c2ccc(Nc3nccc(-c4ccccc4)n3)cc2C(F)(F)F)CC1", "target": "KIT T670I/V559D", "assay": "binding", "setting": "10 µM", "remaining binding": "0.15%"}
{"SMILES": "Cc1cnc(Nc2ccc(C(=O)N3CCC(N4CCCC4)CC3)cc2)nc1-c1cc2ccccc2s1", "target": "KIT L576P", "assay": "binding, competition with immobilised ligand", "setting": "1 µM", "remaining binding": "1%"}
{"SMILES": "O=C(NCC1CCOCC1)c1n[nH]cc1NC(=O)c1c(F)cccc1F", "target": "KIT", "assay": "binding, competition with immobilised ligand", "setting": "1 µM", "remaining binding": "100%"}
{"SMILES": "C[C@@H]1CCN(c2nccc(-c3cnn4ncccc34)n2)C1", "target": "KIT V559D/V654A", "assay": "binding", "setting": "1 µM", "remaining binding": "79%"}
{"SMILES": "CN1CCN(c2cnc3c(C4CCN(C(=O)c5ccc(OC(F)(F)F)cc5N)CC4)ncnc3c2)CC1", "target": "KIT autoinhibited", "assay": "cell-free assay, competition with immobilised ligand", "setting": "1 µM", "remaining binding": "85%"}
{"SMILES": "C[C@@H](c1ccc(-n2cnc3c(N)ncnc32)cc1)N1CCc2nn(C)c(Cc3ccccc3)c2C1=O", "target": "KIT A829P", "assay": "binding, competition with immobilised ligand", "setting": "0.1 µM", "remaining binding": "52%"}
